Results: PubChem BioAssay AID624466 (The Scripps Research Institute Molecular Screening Center, 2012)
In all, about 360,000 compounds went through this assay and about 5,400 (1.5%) were called active. Shown is part of a subset that was picked to be rich in actives. Values without a mark were called inactive.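 How the source made its calls: active means inhibition above a per-plate cutoff, the mean inhibition of test compounds on that plate plus 3 SD (cut at about 49% in these data); inactive means the rest.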

Biological target: Trace amine-associated receptor 1 (Homo sapiens) (UniProt Q96RJ0)
Sequence (Q96RJ0 whole entry, looked up): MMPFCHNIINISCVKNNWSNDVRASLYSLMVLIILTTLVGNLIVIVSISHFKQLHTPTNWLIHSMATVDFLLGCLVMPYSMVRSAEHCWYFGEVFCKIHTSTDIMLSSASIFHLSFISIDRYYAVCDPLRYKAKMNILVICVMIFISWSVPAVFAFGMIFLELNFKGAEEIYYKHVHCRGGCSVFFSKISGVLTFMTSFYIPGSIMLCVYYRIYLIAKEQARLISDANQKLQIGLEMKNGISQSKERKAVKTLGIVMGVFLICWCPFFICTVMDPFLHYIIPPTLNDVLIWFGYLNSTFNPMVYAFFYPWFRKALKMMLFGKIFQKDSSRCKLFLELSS
Assay: blockers of beta-PEA-driven TAAR1 calcium signal – Fluo-8 calcium fluorescence, CHO RD-HGA16 cells, primary screen (AID 624466);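 further: 0% = DMSO plus EC80 beta-PEA response and 100% = DMSO alone without agonist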
Conditions: CHO RD-HGA16 TAAR1, Fluo-8 calcium fluorescence, antagonist; at 3 µM; hits give high values
Summary of the method: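 Test system – hTAAR1-expressing CHO RD-HGA16 cells, Gα16-coupled · Also added – β-PEA at EC80 concentration, post-compound challenge · Compound – 3 µM, single point · Incubation – dye loading 75 min at 37 °C, then 30 min room temperature · Measured by – Fluo-8 intracellular calcium dye fluorescence, real-time kinetic reads · Benchmarks – vehicle and agonist controls · Replicates – singlicate, one well per test compound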

Row | Compound | inhibition
1 | CC(C)Nc1ncnc2c1nnn2Cc1ccccc1 | -8.98%
2 | CN(C)S(=O)(=O)N1CCC(Oc2cccc(C(=O)NCCCC3CCCC3)c2)CC1 | 61.1% (active)
3 | COc1cccc(CNC(=O)[C@H]2CCCN2C(=O)[C@H]2CCCN2C(=O)c2ccc(F)cc2)c1 | -14.1%
4 | C[C@H](NC(=O)c1nc[nH]c1C(=O)NCC(=O)OC(C)(C)C)c1ccccc1 | -2.15%
5 | Cn1c(SCC(=O)N2CCCc3ccccc32)nc2ccccc2c1=O | 59.3% (active)
6 | COc1cccc(/C=C(/CC(=O)Nc2ccc(N3CCOCC3)cc2)c2nc3ccccc3s2)c1 | -10.9%
7 | O=C(c1ccc(O)cc1)c1ccc(C(=O)O)c(C(=O)O)c1 | 17.8%
8 | Cc1ccccc1OCC(=O)Nc1ccc(N2CCN(C(=O)C(C)C)CC2)c(Cl)c1 | 51.1% (active)
9 | N#Cc1cccc(C(=O)NCC2CCN(C(=O)C(=O)c3cc4ccccc4o3)CC2)c1 | -5.41%
10 | O=C(Cn1c(N2CCN(C/C=C/c3ccccc3)CC2)nc2ccccc21)c1ccccc1 | 10.7%
11 | CC1(C)OC(=O)C2=C(C[C@@H](C3CCCCC3)O[C@@H]2c2ccc(Cl)cc2)O1 | -31%
12 | CN(c1ccccc1)S(=O)(=O)c1ccc(NC(=O)COc2ccccc2)cc1 | 40.2%
13 | Cc1cccc(NC(=S)NCCc2ccc(Cl)cc2)c1C | -16.5%
14 | CC(=O)Nc1ccccc1OC(C)C(=O)N1CCC(C)CC1 (stereo unspecified) | -3.93%
15 | COc1ccc(N(CC(=O)N/N=C/c2cccc3c2OCCO3)S(=O)(=O)c2ccc(NC(C)=O)cc2)cc1 | 29.3%
16 | CCN=C1SC(CC(=O)Nc2ccc(C)cc2)C(=O)N1CC (stereo unspecified) | 57.5% (active)
17 | Cc1c(C(=O)NCc2ccccc2)cnn1-c1ccccc1 | -4.01%
18 | CC(C)CNc1cccc2c1S(=O)(=O)N[C@H](CC(C)C)CO2 | -8.78%
19 | Cc1[nH]c2ccccc2c1CC(=O)Nc1ccc(Nc2cccnc2)c(-c2cccc(Cl)c2)c1 | -0.4%
20 | O=C(COC(=O)COc1ccccc1F)Nc1cccc(S(=O)(=O)N2CCCCC2)c1 | -6.77%
21 | O=C(N/N=C/c1ccc(OC(=O)c2ccccc2Cl)cc1)c1ccc(O)cc1 | 68.9% (active)
22 | O=C1NC[C@H](CCCCN2C[C@H](Cc3ccc(O)cc3)N(CCc3ccccc3)C(=O)C2=O)N(CCc2ccccc2)C1=O | 5.71%

Row | Compound | inhibition
23 | Cc1ccc(CNC(=O)c2cccnc2Cl)cc1 | 0.77%
24 | COC(=O)c1cc(OC)c(OC)cc1NC(=O)CSc1ccc(C)cc1 | -0.75%
25 | CC(Oc1ccc2ccccc2c1)C(=O)NNC(=S)NC(=O)c1ccco1 (stereo unspecified) | 61.9% (active)
26 | O=C(N/C(=C\c1ccc([N+](=O)[O-])cc1)C(=O)N1CCCCC1)c1ccco1 | 9.56%
27 | CCOc1ccc(C(=O)NC(=S)Nc2ccc(NC(=O)C(C)C)cc2)cc1[N+](=O)[O-] | 38.4%
28 | CCOC(=O)c1cc(-c2ccc(Cl)s2)nc2c1c(C)nn2C | 1.4%
29 | Cc1ccc2nc(COc3ccc(N(C)S(=O)(=O)c4ccccc4)cc3)cc(=O)n2c1 | 36%
30 | Cc1ccc(C)c(-n2nnnc2SCC(=O)c2c(N)n(C)c(=O)n(C)c2=O)c1 | -13.3%
31 | CC(C)(O)C1=C[N+](=O)CC=C1 | 2.41%
32 | O=C(N[C@H](C(=O)N1CCC[C@H]1C(=O)NCCc1ccccc1Cl)c1ccccc1)c1ccccc1 | 56.7% (active)
33 | CC1(C(=O)NCc2ccccc2)CSCC(=O)N1CCCN1CCOCC1 (stereo unspecified) | -18.5%
34 | COc1ccc(OC)c(CNC(=O)Cn2nc(C)c3c(C)n(-c4ccc(C)cc4)nc3c2=O)c1 | -15.7%
35 | COc1ccc(C(=O)Nc2cccc(NC(=O)c3ccc(OC)cc3OC)n2)c(OC)c1 | 64.8% (active)
36 | COc1cccc(N2CCN(C(=O)C3CCCN(S(=O)(=O)c4cnc[nH]4)C3)CC2)c1 (stereo unspecified) | -6.44%
37 | COc1ccc(S(=O)(=O)N2CCCC(C(=O)Nc3ccc(NC(=O)c4ccccn4)cc3)C2)cc1 (stereo unspecified) | 63% (active)
38 | O=C(O)C1CCCN(S(=O)(=O)c2cccc3cccnc23)C1 (stereo unspecified) | -9.13%
39 | COC(=O)[C@]12CCCCC=C1N(Cc1cccc3ccccc13)C(=O)[C@H](CC(=O)N1CCOCC1)C2 | 34.8%
40 | CC(=O)Nc1ccc(N2CCOCC2)c(C(=O)Nc2cccc(C)c2)c1 | -5.97%
41 | CCC1CCCCN1CCNS(=O)(=O)c1ccc2c(c1)CCN2C(C)=O (stereo unspecified) | -5.09%
42 | COc1ccc(OC)c(CN2C(=O)CCC2(C)c2nnnn2Cc2ccccc2)c1 (stereo unspecified) | -20.4%
43 | COC(=O)C1=C(C)N(Cc2ccccc2C(F)(F)F)C(=NCC2CC2)NC1c1cccc(Cl)c1 (stereo unspecified) | 1.62%
44 | COc1ccc(Nc2ncc(C(=O)N3CCN(c4ccccc4OC)CC3)c3ccccc23)cc1 | 49.5% (active)

Row | Compound | inhibition
45 | COc1ccccc1N1CCN(C(=O)c2cn(-c3ccccc3)nc2-c2cccnc2)CC1 | 22.2%
46 | O=C(NCc1ccccc1)C1c2ccccc2OCC(=O)N1CCCN1CCOCC1 (stereo unspecified) | -17.4%
47 | CCOc1cccc(OCCCOc2cccc3cccnc23)c1 | -11%
48 | O=C(Nc1ccc(CSc2ccccc2)cc1)c1ccc(CN2CCOCC2)cc1 | 29.6%
49 | Nc1nonc1-n1nnc(C(=O)N/N=C/c2c[nH]c3ccccc23)c1-c1ccccc1 | 59% (active)
50 | COC(=O)c1ccc(C23CC4(C2)[C@H](CN(Cc2cccnc2)[C@@H]4c2ccccc2)C3c2ccc(Cl)nc2)cc1 (stereo partly specified) | 34.6%
51 | Brc1ccc(COCCc2cn(Cc3ccccc3)c3ccccc23)cc1 | -22%
52 | COc1ccc(CNC(=O)CN(Cc2ccccc2Cl)C(=O)c2csnn2)cc1 | 10.7%
53 | c1ccc(CSCCc2ccncc2)cc1 | 5.41%
54 | Fc1ccc2[nH]c3c(N4CCSCC4)ncnc3c2c1 | 64.4% (active)
55 | CCc1ccc2c(c1)NC(=O)C2(C)Cc1ccc(OC(F)(F)F)cc1 (stereo unspecified) | 55.2% (active)
56 | O=C(N[C@@H](Cc1ccccc1)C(=O)OCc1ccccc1)c1nc[nH]c1C(=O)N[C@@H](Cc1ccccc1)C(=O)OCc1ccccc1 | 15.8%
57 | CCOC(=O)[C@]12CCCC=C1N(Cc1ccc3c(c1)OCO3)C(=O)[C@H](CC(=O)NCc1cccs1)C2 | -12.1%
58 | O=C(NCc1ccccc1)C(c1ccc(F)cc1)N1CCN(C(=O)C2CCCO2)CC1 (stereo unspecified) | -21.5%
59 | Cc1nnc(SCC(=O)NC(=O)NC2CCCC2)n1N | -8.31%
60 | CCOc1ccc(NC(=O)N(CC(C)C)CC(C)C)cc1 | -6.6%
61 | COc1ccc(-c2nc3ccccc3c(=O)n2CCc2ccc(O)cc2)cc1 | 58.4% (active)
62 | Cc1c(NC(=O)c2cc(-c3ccc(Cl)s3)nc3ccccc23)c(=O)n(-c2ccccc2)n1C | 23.5%
63 | NS(=O)(=O)c1ccc(CNC(=O)c2cccc(S(=O)(=O)N3CCc4ccccc43)c2)cc1 | -6.37%
64 | O=C(NCc1ccccn1)[C@@H]1CCCN1C(=O)[C@@H]1CCCN1C(=O)c1ccccc1 | -3.32%
65 | CC(C)(C)C(=O)Nc1ccc(C(=O)N/N=C/c2ccccc2OC(=O)c2ccc(Cl)cc2Cl)cc1 | 26.4%
66 | CCO[C@H]1OC(C(=O)NCc2ccccc2)=C[C@@H](c2coc3ccccc3c2=O)[C@@H]1CCCO | 1.58%

Row | Compound | inhibition
67 | S=C(Nc1ccc(Br)cc1Cl)NC1CCN(Cc2ccccc2)CC1 | 0.09%
68 | Cc1cccc(NC(=O)c2nc[nH]c2C(=O)NCC(=O)OCc2ccccc2)c1 | 64% (active)
69 | O=C(Cc1c[nH]c2ccccc12)N/N=C/c1cccc(F)c1 | 15.8%
70 | CCOC(=O)C1=C(NC(=S)NC(=O)c2ccccc2)c2ccccc2CC1(C)C | 59.3% (active)
71 | CCCCC(O)C1=C[N+](=O)CC=C1 (stereo unspecified) | 0.52%
72 | COc1ccc(CCNC(=O)C2CCCN(S(=O)(=O)c3ccc(OC)cc3)C2)cc1 (stereo unspecified) | 5.88%
73 | CCc1ccc2oc(-c3ccc(N)cc3)nc2c1 | 8.65%
74 | COC(=O)[C@@]1(Cc2ccc(F)cc2)[C@H]2c3cc(C(=O)N4CCCC4)n(Cc4ccc(OC(F)(F)F)cc4)c3C[C@H]2CN1C(=O)c1ccccc1 | -23%
75 | O=C(CSc1nc2ccccc2c(=O)n1CCCO)N1CCc2ccccc21 | -4.55%
76 | N#C/C(=C/c1ccc(N2CCCCC2)o1)C(=O)NCCc1c[nH]c2ccccc12 | 57.6% (active)
77 | CC(NC(=O)Nc1ccccc1)c1ccccc1 (stereo unspecified) | 8.89%
78 | COc1cccc(CCNC(=O)COc2cccc3c2OC(C)(C)C3)c1 | 3.3%
79 | CNC(=O)CSc1nnc(CCc2ccccc2)n1-c1ccccc1 | 10.8%
80 | O=C1C(=O)N(CCCN2CCOCC2)C(c2ccc([N+](=O)[O-])cc2)/C1=C(\O)c1ccc2c(c1)OCCO2 (stereo unspecified) | 6.85%
81 | CCOc1ccc(NC(=O)CN(C)C(=O)c2c(C)noc2C)cc1OCC | -17.5%
82 | Cc1ccc(F)c(S(=O)(=O)NC(=O)C2(C)CCN2C(=O)CCc2cccs2)c1 (stereo unspecified) | -14.2%
83 | COc1ccc(CCNc2nc(C)cc(C)n2)cc1OC | -1.79%
84 | Cc1ccc(-c2nc3c(Cl)cc(C(F)(F)F)cn3c2Cc2cccc(Cl)c2)cc1 | 3.71%
85 | CC(C)Oc1cc(F)ccc1-c1cc(C(=O)Nc2ccc(F)cc2)[nH]n1 | 68.5% (active)
86 | CCC(C(=O)OCC(=O)Nc1ccc(C(=O)Nc2ccc(OC)cc2)cc1)c1ccccc1 (stereo unspecified) | 65.6% (active)
